Results as given in ChEMBL document CHEMBL1155784, “Aromatic 2-chloroethyl urea derivatives and bioisosteres. Part 2: Cytocidal activity and effects on the nuclear translocation of thioredoxin-1, and the cell cycle progression” (2008).
Calls of active or inactive are those of the source. The calls are words filed in the database; no cut-off is given here.

What was measured:
MCF7 [1] = assay: Cell cycle arrest in human MCF7 cells assessed as S phase accumulation at 2 times GI50 after 24 hrs by flow cytometry
M21 [2] = assay: Inhibition of nuclear translocation of thioredoxin 1 in human M21 cells at 5 uM after 18 hrs by immunocytochemistry; assay type: functional, cell-based
In short: (§1)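 M21 cells seeded on fibronectin-coated coverslips, held 18 h at 37 °C, then treated with compounds (5–50 µM; reference agents 0.1–40 µM) or 0.1% DMSO. Fixed in 3.7% formaldehyde, permeabilized with 0.1% saponin, and blocked in 3% BSA. Stained 1 h at 37 °C with anti-thioredoxin-1 monoclonal (1/200), then with Alexa-488 anti-mouse IgG plus DAPI for nuclei.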

MCF7 [3] = assay: Cell cycle arrest in human MCF7 cells assessed as G2/M phase accumulation at 2 times GI50 after 24 hrs by flow cytometry
MCF7 [4] = assay: Cell cycle arrest in human MCF7 cells assessed as G0/G1 phase accumulation at 2 times GI50 after 24 hrs by flow cytometry
M21 [5] = assay: Inhibition of nuclear translocation of thioredoxin 1 in human M21 cells at 50 uM after 18 hrs by immunocytochemistry; assay type: functional, cell-based
In short: as §1

MCF7 [6] = assay: Growth inhibition of human MCF7 cells after 48 hrs by sulforhodamine B assay; assay type: functional; details: for GI50: MCF7, 48 h
In short: (§2)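 NCI-style sulforhodamine B assay. HT-29 (5×10³), M21 or MCF-7 (3.5×10³) cells were grown 24 h, then given DMSO-solubilized drug at 100 to 0.7 µM final (DMSO <0.5%) for 48 h. Fixed in cold 10% TCA, stained with 0.1% SRB, read at 585 nm after subtracting a day-0 plate. Inhibition is relative to DMSO controls; GI50 from at least triplicate runs.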

M21 [7] = assay: Growth inhibition of human M21 cells after 48 hrs by sulforhodamine B assay; assay type: functional; details: for GI50: M21, 48 h
In short: as §2

HT-29 = assay: Growth inhibition of human HT29 cells after 48 hrs by sulforhodamine B assay; assay type: functional; details: for GI50: HT-29, 48 h
In short: as §2

SMILES | Activity (MCF7 [1]) | Activity (M21 [2]) | Activity (MCF7 [3]) | Activity (MCF7 [4]) | Activity (M21 [5]) | GI50 (MCF7 [6]) | GI50 (M21 [7]) | GI50 (HT-29) | Activity (MCF7 [6]) | Activity (M21 [7]) | Activity (HT-29)
CC(C)(C)c1ccc(NC(=O)NC(=O)CCl)cc1 | 20% | Active | 19% | 61% |  |  |  |  |  |  | 
O=C(NCCCl)Nc1cccc(Oc2ccccc2)c1 |  |  |  |  | inactive |  |  |  |  |  | 
O=C(CCl)NC(=O)Nc1ccc(OCc2ccccc2)cc1 |  | inactive |  |  |  | 4.6 µM | 5.1 µM | 2.6 µM |  |  | 
c1ccc2c(c1)-c1ccccc1C2NC1=NCCO1 |  |  |  |  | Active |  |  |  |  |  | 
O=C(CCl)NC(=O)Nc1ccc(OC2CCCCCC2)cc1 | 30% | Active | 11% | 59% |  | 3.6 µM | 5 µM | 2.3 µM |  |  | 
c1ccc(Oc2ccc(NC3=NCCO3)cc2)cc1 |  | inactive |  |  | inactive | 3.5 µM | 3.1 µM | 2 µM |  |  | 
CCNC(=O)Nc1ccc(OC2CCCCC2)cc1 |  |  |  |  |  |  |  |  | inactive | inactive | inactive
O=C(CCl)NC(=O)NC1c2ccccc2-c2ccccc21 |  | inactive |  |  |  |  |  |  |  |  | 
O=C(CCl)NC(=O)Nc1cccc(OC2CCCCCC2)c1 | 31% | Active | 11% | 58% |  | 7.2 µM | 4.2 µM | 6.9 µM |  |  | 
c1cc(NC2=NCCO2)cc(OC2CCCC2)c1 | 17% |  | 6% | 77% | Active | 62.1 µM | 76.9 µM | 52.2 µM |  |  | 
O=C(CCl)NC(=O)Nc1cccc(OC2CCCCC2)c1 | 20% | Active | 7% | 73% |  | 6.3 µM | 2.7 µM | 3.8 µM |  |  | 
O=C(CCl)NC(=O)Nc1ccc2c(c1)CCC2 |  | Active |  |  |  |  |  |  |  |  | 
O=C(CCl)NC(=O)Nc1ccc(OC2CCCC2)cc1 | 33% | Active | 9% | 58% |  | 3.9 µM | 2.9 µM | 3.1 µM |  |  | 
CCNC(=O)Nc1ccc(C2CCCCC2)cc1 |  |  |  |  |  |  |  |  | inactive | inactive | inactive
O=C(CCl)NC(=O)Nc1ccc(I)cc1 | 22% | Active | 10% | 68% |  |  |  |  |  |  | 
Cc1ccc(NC(=O)NC(=O)CCl)cc1 |  | Active |  |  |  |  |  |  |  |  | 
c1cc(C2CCCCC2)ccc1NC1=NCCO1 | 16% |  | 11% | 73% | Active | 17.5 µM | 17.8 µM | 12.8 µM |  |  | 
C1COC(NC2C3CC4CC(C3)CC2C4)=N1 (centres undefined) |  |  |  |  | Active | 24.1 µM | 60.7 µM | 53.4 µM |  |  | 
O=C(CCl)NC(=O)Nc1cccc(OC2CCCC2)c1 | 34% | Active | 13% | 53% |  | 6.2 µM | 3.5 µM | 3.1 µM |  |  | 
c1ccc(COc2cccc(NC3=NCCO3)c2)cc1 |  | inactive |  |  |  | 2.6 µM | 1.5 µM | 0.8 µM |  |  | 
Cc1ccc(NC2=NCCO2)cc1 |  |  |  |  | inactive |  |  |  |  |  | 

SMILES | Activity (MCF7 [1]) | Activity (M21 [2]) | Activity (MCF7 [3]) | Activity (MCF7 [4]) | Activity (M21 [5]) | GI50 (MCF7 [6]) | GI50 (M21 [7]) | GI50 (HT-29) | Activity (MCF7 [6]) | Activity (M21 [7]) | Activity (HT-29)
O=C(NCCCl)NC1c2ccccc2-c2ccccc21 |  |  |  |  | Active |  |  |  |  |  | 
CCNC(=O)Nc1ccc2c(c1)CCC2 |  |  |  |  |  |  |  |  | inactive | inactive | inactive
Ic1ccc(NC2=NCCO2)cc1 | 10% | Active | 76% | 14% |  |  |  |  |  |  | 
O=C(CCl)NC(=O)Nc1cccc(Oc2ccccc2)c1 |  | Active |  |  |  | 8.1 µM | 5.3 µM | 5.2 µM |  |  | 
O=C(CCl)NC(=O)Nc1ccc(-c2ccccc2)cc1 |  | Active |  |  |  | 3.9 µM | 1.4 µM | 2.3 µM |  |  | 
Cc1ccc(NC(=O)NC(=O)CCl)cc1C |  | inactive |  |  |  |  |  |  |  |  | 
Cc1ccc(NC(=O)NCCCl)cc1 |  |  |  |  | Active |  |  |  |  |  | 
O=C(NCCCl)NC1C2CC3CC(C2)CC1C3 (centres undefined) |  |  |  |  | inactive | 11.3 µM |  | 50.6 µM |  | inactive | 
O=C(CCl)NC(=O)Nc1ccc2ccccc2c1 |  | inactive |  |  |  | 7.6 µM | 3.7 µM | 4.9 µM |  |  | 
CC(C)(C)c1ccc(NC2=NCCO2)cc1 | 11% | inactive | 74% | 15% |  |  |  |  |  |  | 
c1cc(OC2CCCCC2)ccc1NC1=NCCO1 | 13% |  | 5% | 82% | Active | 19.1 µM | 20.8 µM | 12.6 µM |  |  | 
c1cc(OC2CCCCCC2)ccc1NC1=NCCO1 | 14% |  | 4% | 82% | Active | 26.8 µM | 27.1 µM | 16.6 µM |  |  | 
O=C(CCl)NC(=O)Nc1ccc(Oc2ccccc2)cc1 |  | inactive |  |  |  | 4.2 µM | 4.2 µM | 3.6 µM |  |  | 
c1ccc2cc(NC3=NCCO3)ccc2c1 |  | Active |  |  | Active | 4.5 µM | 3.5 µM | 2 µM |  |  | 
CCNC(=O)Nc1cccc(OC2CCCCCC2)c1 |  |  |  |  |  |  |  |  | inactive | inactive | inactive
O=C(CCl)NC(=O)Nc1cccc(OCc2ccccc2)c1 |  | inactive |  |  |  | 6.2 µM | 4.5 µM | 6.5 µM |  |  | 
c1cc(OC2CCCC2)ccc1NC1=NCCO1 | 23% |  | 7% | 70% | Active | 23.1 µM | 21.1 µM | 16.1 µM |  |  | 
O=C(CCl)NC(=O)NC1C2CC3CC(C2)CC1C3 (centres undefined) |  |  |  |  |  | 6.2 µM | 3.2 µM | 5.1 µM |  |  | 
O=C(CCl)NC(=O)Nc1ccc(C2CCCCC2)cc1 | 51% | Active | 24% | 25% |  | 1.5 µM | 0.9 µM | 2.3 µM |  |  | 
O=C(CCl)NC(=O)Nc1ccc(OC2CCCCC2)cc1 | 20% | Active | 10% | 70% |  | 4.7 µM | 5 µM | 3.1 µM |  |  | 
O=C(NCCCl)Nc1ccc(OCc2ccccc2)cc1 |  |  |  |  | inactive | 79.7 µM |  | 37.5 µM |  | inactive | 
